Assay results as given in article PMC3055594 (Glycobiology, 2010).
Read-outs that look alike come from different tables or passages of the source.

Legend:
[1] = biological target: T1, Mt-PrsA (Mycobacterium tuberculosis, UniProt P9WKE3); assay type: biochemical; conditions: 2 mM final concentration, 37°C
T1 sequence (P9WKE3 1-326): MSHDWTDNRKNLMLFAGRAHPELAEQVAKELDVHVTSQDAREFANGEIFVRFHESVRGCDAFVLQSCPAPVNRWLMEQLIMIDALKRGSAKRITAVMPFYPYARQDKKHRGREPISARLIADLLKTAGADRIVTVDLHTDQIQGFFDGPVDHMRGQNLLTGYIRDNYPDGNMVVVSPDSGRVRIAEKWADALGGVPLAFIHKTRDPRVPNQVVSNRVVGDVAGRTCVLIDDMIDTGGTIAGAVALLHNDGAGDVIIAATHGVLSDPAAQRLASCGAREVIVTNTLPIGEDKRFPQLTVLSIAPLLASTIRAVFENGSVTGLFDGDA

[2] = biological target: T1, Mt-PrsA; experiment: Intrinsic tryptophan fluorescence; assay type: binding
Summary of the method: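 Excitation was at 292 nm; emission spectra were taken at 300–400 nm 5 min after each ligand aliquot. ΔFemission at 335 nm was plotted against [L] and fitted for Kd and Hill n. R5P was titrated with or without 5 mM AMPPNP, and AMPPNP with or without 5 mM R5P.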

[3] = system: arabinofuranosyltransferases EmbA, EmbB, EmbC and AftB; assay type: biochemical, Mycobacterium smegmatis; conditions: EMB 100 µg/mL; ADP 2 mM
[4] = biological target: T1, Mt-PrsA; conditions: 5 mM ligand
Summary of the method: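 Recombinant Mt-PrsA was purified by Ni2+-NTA with a 250 mM imidazole step to ~98% purity, then dialyzed into 50 mM KH2PO4 (pH 7.9), 300 mM NaCl, 1 mM DTT. Sedimentation velocity was run with absorbance optics using no ligand or 5 mM R5P, ATP or ADP. The read-out was the molar mass distribution c(M) against apparent molecular weight.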

[5] = biological target: T1, Mt-PrsA; experiment: Continuous enzyme-coupled spectrophotometric assay of Mt-PrsA; assay type: biochemical
[6] = read-out: Kd (ITF), ligand alone, 70 µM Mt-PrsA

`Nc1ncnc2c1ncn2[C@@H]1O[C@H](COP(=O)(O)OP(=O)(O)O)[C@@H](O)[C@H]1O` [ADP] was tested, and the “effect on Mt-PrsA activity / p[14C]Rpp formation” value [1] was “strongly inhibited”, the “Hill coefficient (n) of binding (ITF)” value ([2]; ligand alone) was 2 and the Kd [2, 6] was 513 µM. The “effect on AraT-dependent product formation” value [3] was “inhibition of any AraT-dependent product formation”, the “effect on oligomeric state of Mt-PrsA, c(M) distribution” value (from here on “effect on oligomeric state of Mt-PrsA”) [4] was “shifted toward an increase in the hexameric state” and the Ki ([5]; read-out: Ki against increasing [ATP], saturating [R5P], Eq. (6)) was 522 µM.
With `Nc1ncnc2c1ncn2C1OC(COP(=O)(O)OP(=O)(O)NP(=O)(O)O)C(O)C1O` (stereo not drawn) [AMPPNP, 5'-adenylyl-β,γ-imidodiphosphate] the “Hill coefficient (n) for AMPPNP in the presence of R5P” value ([2]; 5 mM R5P) was 5, the “Hill coefficient (n) of binding (ITF)” value ([2]; ligand alone) was roughly 4 and the Kd [2, 6] was 31 µM. The Kd ([2]; read-out: Kd for AMPPNP in the presence of R5P, 5 mM R5P) was 28.2 µM.
With `Nc1ncnc2c1ncn2[C@@H]1O[C@H](COP(=O)(O)OP(=O)(O)OP(=O)(O)O)[C@@H](O)[C@H]1O` [ATP] the “Hill coefficient (n) of binding (ITF)” value ([2]; ligand alone) was roughly 4, the Kd [2, 6] was 28.3 µM and the “c(M) peak position” value [4] was ~70,000 Da. The “effect on oligomeric state of Mt-PrsA” value [4] was “reduction in the intensity of the hexameric species”, the “apparent Hill coefficient (n), kinetics” value ([5]; increasing [ATP], saturating R5P, 50 mM Pi) was 1.68 and the “Vmax for ATP” value ([5]; saturating R5P, 50 mM Pi) was 601 µmol⁻¹ min⁻¹ mg⁻¹. For the same compound, the “S0.5 for ATP” value ([5]; saturating R5P, 50 mM Pi, Eq. (4)) was 62.65 µM.
For `[Ca+2].[Cl-].[Cl-]` [CaCl2], the “effect on Mt-PrsA activity / p[14C]Rpp formation” value [1] was “loss of Mt-PrsA activity”.
For `CC[C@@H](CO)NCCN[C@@H](CC)CO` [EMB, ethambutol], the “effect on AraT-dependent product formation” value [3] was “loss of the upper band with only the lower band remaining”.
`O=P(O)(O)O` [Pi, inorganic phosphate] was tested, and the “concentration required for full enzyme activation” value [5] was 50 mM.
For `O=C[C@H](O)[C@H](O)[C@H](O)COP(=O)(O)O` [R5P, ribose-5-phosphate], the Kd ([2]; Kd (ITF), ligand alone, 70 µM Mt-PrsA) was 24.8 µM, the Kd ([2]; apparent Kd for R5P in the presence of AMPPNP, 5 mM AMPPNP) was 21.4 µM and the “effect on oligomeric state of Mt-PrsA” value [4] was “no apparent change in the equilibrium or oligomeric state”. For the same compound, the Km ([5]; read-out: Km for R5P, saturating ATP, 50 mM Pi, Eq. (2)) was 8.2 µM and the “Vmax (increasing R5P)” value ([5]; saturating ATP, 50 mM Pi) was 530 µmol⁻¹ min⁻¹ mg⁻¹.
